Experimental data: ChEMBL document CHEMBL1128250, “Structure-activity studies of 2,3,4,4a,5,9b-hexahydroindeno[1,2-c]pyridines as antispermatogenic agents for male contraception” (1995)
“And” between values parts separate entries of the source, which are not always exact repeats. Equal values may be shown once.

What was measured:
Mus musculus [1] = assay: Effect on right testes body weight single oral dose of 10 mg/kg was given and the change after 14 h of dosing was observed.; type: functional, Testis
In short: (§1)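 Male CD-1 outbred Swiss albino mice, single oral gavage in acetate buffer pH 5 (10 mL/kg), 3, 10 or 30 mg/kg, plus vehicle control. Killed on day 1, 3 or 14 after dosing (times are days, not hours). Testes removed, right and left weighed separately, sectioned for histology and scored on a 0–6 spermatogenic index. Body weight change recorded. Mean ± SEM, n = 5; p < 0.05 versus control.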

Mus musculus [2] = assay: Effect on right spermatogenic index single oral dose of 10 mg/kg was given and the change after 3 hr of dosing was observed.; type: functional; in short: as §1
Mus musculus [3] = assay: Effect on spermatogenic index single oral dose of 30 mg/kg was given and the change after 14 hr of dosing was observed; type: functional; in short: as §1
Mus musculus [4] = assay: Effect on spermatogenic index single oral dose of 3 mg/kg was given and the change after 14 hr of dosing was observed; type: functional; in short: as §1
Mus musculus [5] = assay: Effect on right testes weight asingle oral dose of 3 mg/kg was given and the change after 14 hr of dosing was observed.; type: functional, Testis; in short: as §1
Mus musculus [6] = assay: Effect on left testes weight single oral dose of 30 mg/kg was given and the change after 1 hr of dosing was observed.; type: functional, Testis; in short: as §1
Mus musculus [7] = assay: Tested for its effect on mouse testes weight 3 days after single sub cutaneous dose (5 mg/kg); type: functional, Testis
In short: (§2)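 CD-1 outbred Swiss albino male mice, 5 per dose, single subcutaneous injection on day 0 at 10 mL/kg in ethanol/Tween-20/water (3:7:90). Killed 72 h later. Testes weighed and scored for spermatogenic index (0–6). Results are % reduction versus vehicle control. Each assay included a 30 mg/kg positive control. Dunnett's one-tailed t-test, p < 0.05. Oral versus sc route compared by ANOVA.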

Mus musculus [8] = assay: Effect on right testes weight single oral dose of 30 mg/kg was given and the change after 14 hr of dosing was observed.; type: functional, Testis; in short: as §1
Mus musculus [9] = assay: Effect on right testes weight single oral dose of 3 mg/kg was given and the change after 3 hr of dosing was observed.; type: functional, Testis; in short: as §1
Mus musculus [10] = assay: tested for its effect on spermatogenic index 3 days after single oral dose (3 mg/kg); type: functional
In short: (§3)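 Male CD-1 (ICR)BR outbred Swiss albino mice, 5/dose, single oral gavage dose (10 mL/kg) on day 0 in acetate buffer pH 5 or Tween-20-based vehicle; killed 72 h later. Testis cross-sections scored histologically on a 0–6 spermatogenic index (Sertoli only to >100 late spermatids/tubule). Reported as % reduction versus vehicle control; Dunnett's one-tailed t-test.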

Mus musculus [11] = assay: Effect on right testes weight after 1 hr of dosing was observed.; type: functional, Testis; in short: as §1
Mus musculus [12] = assay: Effect on change in body weight single oral dose of 3 mg/kg was given and the change after 14 hr of dosing was observed.; type: functional; in short: as §1
Mus musculus [13] = assay: Effect on left testes body weight a single oral dose of 3 mg/kg was given and the change after 1 h of dosing was observed.; type: functional, Testis; in short: as §1
Mus musculus [14] = assay: Tested for its effect on spermatogenic index 3 days after single oral dose (90 mg/kg),; type: functional
In short: (§4)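 CD-1 outbred Swiss albino male mice, 5 per dose, single gavage on day 0 at 10 mL/kg. Vehicle was 0.15 M acetate buffer pH 5, ethanol/Tween-20/water (3:7:90), or 1% Tween-20 in water. CO2 euthanasia 72 h later. Testes weighed and histologically scored (spermatogenic index 0–6). Values are % reduction versus the assay's vehicle control. Positive control was 30 mg/kg of the parent compound. Significance by Dunnett's one-tailed t-test, p < 0.05.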

Mus musculus [15] = assay: tested for its effect on spermatogenic index 3 days after single oral dose (1 mg/kg); type: functional; in short: as §3
Mus musculus [16] = assay: Effect on spermatogenic index single oral dose of 30 mg/kg was given and the change after 1 hr of dosing was observed.; type: functional; in short: as §1
Mus musculus [17] = assay: Tested for its effect on spermatogenic index 3 days after single oral dose (1 mg/kg),; type: functional; in short: as §4
Mus musculus [18] = assay: Tested for its effect on mouse testes weight 3 days after single sub cutaneous dose (30 mg/kg); type: functional, Testis; in short: as §2
Mus musculus [19] = assay: Effect on left testes weight single oral dose of 30 mg/kg was given and the change after 3 hr of dosing was observed.; type: functional, Testis; in short: as §1

For `CCN1CC[C@H]2[C@H](c3ccc(C)cc3)c3cc(C)ccc3[C@H]2C1.Cl`, the Testes weight (Mus musculus [1]) was 104.8 mg, the Spermatogenic index (Mus musculus [2]) was 3.5 and the Spermatogenic index (Mus musculus [3]) was 1.7. It also gave a Spermatogenic index (Mus musculus [4]) of 6, a Testes weight (Mus musculus [5]) of 126.5 mg and a Testes weight (Mus musculus [6]) of 92.8 mg. The Reduction (Mus musculus [7]) was 5%, the Testes weight (Mus musculus [8]) was 49.4 mg and 47.1 mg and the Testes weight (Mus musculus [9]) was 112.6 mg. The Reduction (Mus musculus [10]) was 31%, the “Change in body weight” value (Mus musculus [11]) was 3.22 g and the “Change in body weight” value (Mus musculus [12]) was 3.62 g. The Testes weight (Mus musculus [13]) was 96.9 mg, the Reduction (Mus musculus [14]) was 5% and the Reduction (Mus musculus [15]) was 59%. The Spermatogenic index (Mus musculus [16]) was 4.4, the Reduction (Mus musculus [17]) was 7% and the Reduction (Mus musculus [18]) was 14%. The Testes weight (Mus musculus [19]) was 78.2 mg.
